Bioassay records from PubChem BioAssay.
STEP block: inhibitors of human striatal-enriched phosphatase STEP | AID 588621 | 360,000 compounds, 0.25% hits | recombinant STEP, OMFP fluorogenic substrate, fluorescence | inhibition, % at 20 µM;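 active means inhibition at 20 µM, scaled per plate between control wells, above about 37%, limit read from the data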;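 further: 0% = DMSO with enzyme and substrate and 100% = substrate only without enzyme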
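Test system: STEP tyrosine phosphatase / Reagent: OMFP at 25 µM / Doses: 20 µM, 1% DMSO / Read-out: percent inhibition scaled to no-enzyme and uninhibited-enzyme controls, plate-pattern corrected / Detection: FITC-channel fluorescence of OMFP product / Medium: Bis-Tris buffer pH 6.0, 2.5 mM DTT, 0.005% Tween 20 / Schedule: 20 min at room temperature, dark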
SUMO1 PPI mod: SUMO1-SIM interaction modulation | P63165 | SUMO1 binding to a labelled peptide, TR-FRET, 1 h | inhibition, % at 20 µM | 360,000 compounds, 0.33% hits | AID 602429; in the data active means inhibition above about 37%
LMPTP block: LMPTP (human) inhibition; inhibition, % at 20 µM; P24666; 360,000 compounds, 0.22% hits; recombinant LMPTP-A, OMFP fluorogenic substrate, fluorescence intensity;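 active means compounds that cut the enzyme signal by at least half of the control window in the single-dose screen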;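 further: plate controls were DMSO wells with enzyme plus substrate for no effect and substrate without enzyme for full effect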
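Assay system: LMPTP-A phosphatase enzyme | Input: 0.625 nM enzyme | Also added: Fluorogenic phosphatase substrate OMFP at 400 µM final | Compound dosing: One test concentration per compound, 20 µM, with 3% DMSO overall | Schedule: 50 min enzyme reaction at room temperature, protected from light | Signal: Fluorescence intensity | Benchmarks: no-enzyme and uninhibited controls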
Scp1 inh: inhibitors of human Scp-1 phosphatase; Q9GZU7; Recombinant Scp1, phosphopeptide, malachite green phosphate absorbance; inhibition, % at 20 µM; 340,000 compounds, 0.88% hits; AID 493091;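 active means inhibition above about 50% at 20 µM, limit read from the data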;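 further: plate controls were DMSO wells with enzyme for no effect and wells lacking enzyme for full effect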
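Incubation: 45 min enzyme reaction at room temperature / System: truncated SCP-1 phosphatase (76-261aa) / Reagent: Phospho 17-mer peptide substrate / Buffer or medium: Acidic Tris acetate buffer with magnesium and detergent / Signal: absorbance at 630 nm / Doses: one concentration, 20 µM, with 1.0% DMSO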
DNMT1 inh: inhibitors of human DNMT1. P26358. DNMT1 molecular beacon, Hinp1I cleavage, fluorescence. inhibition (reported as % activation of signal), % at 10 µM. 360,000 compounds, 0.83% hits; in the data active means inhibition above about 50%
Target sequence (P26358 504-1616 limits assumed): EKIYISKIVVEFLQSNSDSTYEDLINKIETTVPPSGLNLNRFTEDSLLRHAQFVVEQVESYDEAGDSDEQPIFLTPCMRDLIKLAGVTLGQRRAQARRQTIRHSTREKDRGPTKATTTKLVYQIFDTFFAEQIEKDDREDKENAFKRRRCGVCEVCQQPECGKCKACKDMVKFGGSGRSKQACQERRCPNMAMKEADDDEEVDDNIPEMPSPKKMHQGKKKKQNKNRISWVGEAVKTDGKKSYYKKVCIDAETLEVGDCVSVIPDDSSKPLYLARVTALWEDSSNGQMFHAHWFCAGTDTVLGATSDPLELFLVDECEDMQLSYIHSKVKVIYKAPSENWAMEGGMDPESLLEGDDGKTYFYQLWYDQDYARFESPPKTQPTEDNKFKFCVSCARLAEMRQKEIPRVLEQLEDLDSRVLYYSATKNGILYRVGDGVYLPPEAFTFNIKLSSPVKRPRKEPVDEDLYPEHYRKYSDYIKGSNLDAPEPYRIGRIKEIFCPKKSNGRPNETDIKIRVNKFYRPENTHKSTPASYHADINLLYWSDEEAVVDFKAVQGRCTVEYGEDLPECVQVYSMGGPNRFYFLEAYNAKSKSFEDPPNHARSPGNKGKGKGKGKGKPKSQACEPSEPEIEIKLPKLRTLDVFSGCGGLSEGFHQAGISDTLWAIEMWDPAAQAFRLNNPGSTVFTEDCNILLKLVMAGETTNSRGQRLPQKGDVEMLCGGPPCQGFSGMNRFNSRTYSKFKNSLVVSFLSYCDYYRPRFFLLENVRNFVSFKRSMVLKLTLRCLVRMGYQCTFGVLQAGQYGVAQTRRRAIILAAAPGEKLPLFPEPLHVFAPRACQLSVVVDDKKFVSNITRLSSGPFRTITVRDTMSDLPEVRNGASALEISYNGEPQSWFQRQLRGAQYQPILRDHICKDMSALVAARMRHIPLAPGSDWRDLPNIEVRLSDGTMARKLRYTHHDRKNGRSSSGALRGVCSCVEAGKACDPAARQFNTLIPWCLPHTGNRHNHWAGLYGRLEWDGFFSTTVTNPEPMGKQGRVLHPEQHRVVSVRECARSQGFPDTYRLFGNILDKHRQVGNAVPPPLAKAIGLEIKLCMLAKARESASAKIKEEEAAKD
Casp6 inh: blocks human caspase-6 cleavage activity. purified caspase-6, Z-VEID-R110 cleavage fluorescence. 350,000 compounds, 0.53% hits. P55212. AID 686996. inhibition, % at 12.5 µM;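 active means mean inhibition across replicates at least about 35%, with every replicate also reaching that limit, limit read from the data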;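 further: 0% = median of neutral control wells and 100% = no fluorescence left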
* hit, by the source's call; nt = not tested or not shown; ! = not active in a repeat. Only some compounds are listed: those with a hit (about 1.7% of all), similar ones and a draw of the others.

SMILES | STEP block | SUMO1 PPI mod | LMPTP block | Scp1 inh | DNMT1 inh | Casp6 inh
CCCCn1nnnc1C(CCSC)N1CCC(n2c(=O)[nH]c3ccccc32)CC1 (stereo unspecified) | 1 | 2 | 2 | nt | 1 | 50*
O=C1CC(=O)N(c2cccc(Br)c2)C(=O)N1 | -2 | 6 | -1 | -13 | -2 | 4
Cc1nc2ccccc2c(=O)n1-c1cccc(O)c1 | -6 | -2 | -1 | -3 | 5 | nt
Nc1c(C(=O)NCc2ccco2)c2nc3ccccc3nc2n1Cc1ccc(F)cc1 | -12 | 40* | 8 | -4 | 21 | nt
C[C@H]1CCC/C=C/[C@@H]2C[C@H](O)C[C@H]2[C@H](O)/C=C/C(=O)O1 | -2 | 1 | -1 | -17 | 0 | 2
Cn1cccc1/C=C1\C(=O)NC(=O)N(CCC2=CCCCC2)C1=O | 0 | -1 | 0 | -6 | 5 | 3
CC(C)CCOC(=O)c1c(N)n(CC2CCCO2)c2nc3ccccc3nc12 (stereo unspecified) | 5 | 36 | 6 | 3 | 33 | nt
O=c1c2ccccc2nc(-c2ccc(Cl)cc2Cl)n1-c1nccs1 | 0 | 1 | 1 | -7 | 12 | nt
COc1cc(CC2(CCc3ccncc3)C(=O)N(C)C(=O)N(C)C2=O)cc(OC)c1OC | 1 | 5 | 1 | -5 | 3 | 0
CC(=O)c1ccc2c(c1)C1C(Cl)C(Sc3ccccc3[N+](=O)[O-])CC1C(C(=O)O)N2 (stereo unspecified) | 19 | 84* | 78* | 48 | 114* | nt
CC(C)OC(=O)c1c(N)n(CC2CCCO2)c2nc3ccccc3nc12 (stereo unspecified) | 2 | 42* | 3 | -9 | -16 | nt
CCC(=Nc1ccccc1N)c1c(O)[nH]c(=O)[nH]c1=O | -1 | -2 | -4 | -9 | 0 | 3
CN1CC(Br)C(=O)NC1=O (stereo unspecified) | 4 | 4 | -1 | -12 | 5 | 2
Nc1c(C(=O)NCc2ccco2)c2nc3ccccc3nc2n1Cc1ccccc1 | -3 | -6 | 2 | -2 | -31 | nt
O=C(O)c1cccc2c1NC(C(=O)O)C1CC(Sc3ccccc3[N+](=O)[O-])C(Cl)C21 (stereo unspecified) | 98* | 88* | 79* | 56* | 104* | nt
NP(=O)(Oc1ccccc1Cl)Oc1ccccc1Cl | -3 | 2 | 0 | -9 | -1 | 1
C=CC[C@@H](C)CC(=O)C(CCCN=[N+]=[N-])SOOc1ccccc1 (stereo partly specified) | 1 | 10 | 1 | -6 | 3 | -2
Cc1cccc(OCCn2cccc2/C=C2/C(=O)NC(=O)N(Cc3ccco3)C2=O)c1 | 2 | 12 | 4 | 10 | 60* | 44*
Cc1cccc(CC(c2cccc(C)c2)N(C)C)c1 (stereo unspecified) | 1 | 0 | -1 | 3 | 1 | -3
Cc1ccc(/C=C2\C(=O)NC(=S)N(c3ccc(F)cc3)C2=O)o1 | 0 | 11 | 0 | 29 | 35 | 41*
CN(C)[C@@H]1C(=O)C(C(N)=O)=C(O)[C@@]2(O)C(=O)C3=C(O)c4c(O)cccc4[C@@](C)(O)[C@H]3[C@H](O)[C@@H]12 | 34 | 70* | 66* | 65* | 97* | 69*
Cc1ccccc1NC(=NCCCN1CC1)Nc1ccccc1C | 8 | 34* | 21 | 15 | -100 | -4
O=C1NC(=O)N(c2ccccc2)C(=O)/C1=C/c1ccc(Sc2ccccc2)o1 | 3 | 10 | 1 | 4 | 22 | nt
CCCCNC(=O)c1c(N)n(Cc2ccc3c(c2)OCO3)c2nc3ccccc3nc12 | -2 | 64* | 6 | 2 | 15 | -1
CN1CCC2(CC1)C(C#N)=C(N)NC(S)=C2C#N | 1 | 3 | 7 | -3 | -19 | 47*!
SMILES | STEP block | SUMO1 PPI mod | LMPTP block | Scp1 inh | DNMT1 inh | Casp6 inh
CC[n+]1c(/C=C/C=C/c2ccc(N(C)C)cc2)sc2ccccc21 | 21 | -59 | 90* | -7 | -20 | 0
CN1C(=O)NC(=O)C(N=Nc2ccc(Cl)cc2)C1=O (stereo unspecified) | -3 | -40 | -1 | 1 | 1 | 47*
Cc1ccc(C(=O)O)cc1N=Nc1c(O)[nH]c(=O)[nH]c1=O | 1 | -9 | 0 | 4 | 0 | 2
NC(=O)C1CCN(/C=C2\C(=O)NC(=O)N(Cc3ccco3)C2=O)CC1 | 22 | 14 | 9 | 69* | 52* | 9
Cc1ccc(N2C(=O)/C(=C/c3ccc(CN(CCC#N)S(C)(=O)=O)o3)C(=O)NC2=S)cc1 | 19 | 39* | 6 | 43 | 110* | nt
CC(C)n1c(=O)c(C=Nc2ccc(Cl)cc2)c(O)n(Cc2ccco2)c1=O | nt | nt | nt | nt | nt | 3
O=C1NC(=O)N(c2ccccc2F)C(=O)/C1=C/c1ccc(Sc2nc3ccccc3[nH]2)o1 | 2 | 26 | 8 | 9 | 30 | 60*
CCN1C(=O)NC(=O)/C(=C/c2cc(C)n(-c3sc(C)c(C)c3C#N)c2C)C1=O | -2 | 18 | 0 | -3 | 10 | 11
O=C(Nc1cccc(OC(=O)N2CCCCC2)c1)N1CCCCC1 | 0 | -1 | 0 | 0 | 5 | nt
CC1CN(C(=O)CCC(=O)N2CCC3(CC2)OCCO3)c2cc(Cl)ccc2O1 (stereo unspecified) | -3 | -5 | -2 | 17 | 1 | 0
COc1ccc(OC(=O)N(C)C[C@@H]2OCc3ccccc3-c3c(n(C)c4ccccc34)C(=O)N([C@H](C)CO)C[C@H]2C)cc1 | nt | nt | nt | nt | nt | -3
O=C1NC(=O)N(Cc2ccco2)C(=O)/C1=C\c1cccn1CCOc1ccc(Cl)cc1 | -2 | 21 | 3 | -3 | 59* | 68*
O=C1NC(=O)N(c2cccc(Cl)c2)C(=O)/C1=C\c1ccc(Sc2nc3ccccc3[nH]2)o1 | -3 | 32 | 8 | 9 | 24 | 70*
COc1ccc(/C=C2/C(=O)N(Cc3ccco3)C(=O)N(C(C)C)C2=O)cc1 | -3 | 43* | 3 | -10 | 94* | 78*
CCn1nc(/C=C/c2ccccc2)nc2c(=O)n(C)c(=O)nc1-2 | 69* | 35 | 62* | -9 | 108* | nt
Cc1ccc(/C=C2\C(=O)NC(=S)N(c3ccc(F)cc3)C2=O)s1 | 0 | 10 | 0 | 5 | 11 | 31
CN(C)[C@@H]1C(=O)C(C(N)=O)=C(O)[C@@]2(O)C(=O)C3=C(O)c4c(O)cccc4[C@@](C)(O)C3C[C@@H]12 (stereo partly specified) | 10 | 37* | 41 | 1 | 84* | 55*
O=C1NC(=O)N(CCC2=CCCCC2)C(=O)/C1=C\c1cccs1 | 4 | 11 | 2 | 18 | 42 | 37*
